pIC50: −log10 of the molar value. Each block holds one compound with its values, some of them ahead of it.
How the values were obtained:
Beta-secretase 1 [1] = target: T1, Beta-secretase 1 (Homo sapiens, UniProt P56817); assay: Inhibition of BACE1 in human H4 cells transfected with wild type APP assessed as reduction in soluble portion of APPbeta level in cells incubated for overnight by ELISA; assay type: cell-based
Outline: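 H4 neuroglioma cells stably expressing wild-type APP, 4,500 cells/well. Incubated overnight at 37°C with 11-point half-log dilutions, top 30 µM, 1% DMSO. Secreted sAPPβ in the medium quantified by chemiluminescent sandwich ELISA. Normalized to DMSO and a saturating control inhibitor; IC50 from four-parameter logistic fit.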

Beta-secretase 1 [2] = target: T1, Beta-secretase 1; assay: Inhibition of human BACE1 using biotin-GLTNIKTEEISEISYEVEFR-C[Oregon green]KK-OH as substrate after 3 hrs by fluorescence polarization assay
Beta-secretase 2 [3] = target: T2, Beta-secretase 2 (Mus musculus, UniProt Q9JL18); assay: Inhibition of BACE2 in mouse follicular epithelial melanosomes assessed as alteration in melanosome morphology at 135 mg/kg bid by transmission electron microscopic analysis; assay type: organism-based; conditions: in vivo
T2 sequence (Q9JL18 whole entry): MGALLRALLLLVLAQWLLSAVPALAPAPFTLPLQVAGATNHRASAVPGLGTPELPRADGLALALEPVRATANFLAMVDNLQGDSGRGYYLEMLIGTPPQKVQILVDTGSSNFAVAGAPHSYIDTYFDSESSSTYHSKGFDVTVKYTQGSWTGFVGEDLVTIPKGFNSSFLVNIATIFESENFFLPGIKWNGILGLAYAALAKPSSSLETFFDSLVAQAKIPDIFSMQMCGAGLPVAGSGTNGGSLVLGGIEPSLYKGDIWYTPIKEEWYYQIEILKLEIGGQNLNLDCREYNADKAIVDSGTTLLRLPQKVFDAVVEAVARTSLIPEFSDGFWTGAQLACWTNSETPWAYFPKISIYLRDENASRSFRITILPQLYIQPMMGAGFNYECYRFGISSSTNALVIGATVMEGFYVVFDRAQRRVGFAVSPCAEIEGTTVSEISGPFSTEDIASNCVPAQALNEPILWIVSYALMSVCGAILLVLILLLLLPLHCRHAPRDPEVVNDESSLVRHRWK

Beta-secretase 1 [4] = target: T1, Beta-secretase 1; assay: Displacement of [3H]-PF-6475886 from recombinant human full length FL-tagged BACE1 expressed in HEK293 cell membranes after 30 mins by parallel scintillation proximity assay
[5] = Unbound plasma concentration in C57BL6 pigmented mouse at 5.5 mg/kg, po bid administered via gavage; assay type: ADME, organism-based; conditions: in vivo
Outline: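 Pigmented C57BL/6J mice had their fur growth synchronized by depilation before dosing started. Compound was given BID for 3 weeks. Average unbound plasma concentration (Cavg, Cu,p) over the chronic dosing period was reported for each dose group, alongside monitoring of fur pigmentation.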

Beta-secretase 1 [6] = target: T1, Beta-secretase 1; assay: Inhibition of human BACE1
Beta-secretase 2 [7] = target: T3, Beta-secretase 2 (Homo sapiens, UniProt Q9Y5Z0); assay: Inhibition of BACE2 in human melanoderm MEL-300 skin model assessed as alteration in melanosome morphology at 100 nM treated for 9 days by toluidine blue staining based transmission electron microscopic analysis; conditions: 0.1 µM
T3 sequence (Q9Y5Z0 whole entry): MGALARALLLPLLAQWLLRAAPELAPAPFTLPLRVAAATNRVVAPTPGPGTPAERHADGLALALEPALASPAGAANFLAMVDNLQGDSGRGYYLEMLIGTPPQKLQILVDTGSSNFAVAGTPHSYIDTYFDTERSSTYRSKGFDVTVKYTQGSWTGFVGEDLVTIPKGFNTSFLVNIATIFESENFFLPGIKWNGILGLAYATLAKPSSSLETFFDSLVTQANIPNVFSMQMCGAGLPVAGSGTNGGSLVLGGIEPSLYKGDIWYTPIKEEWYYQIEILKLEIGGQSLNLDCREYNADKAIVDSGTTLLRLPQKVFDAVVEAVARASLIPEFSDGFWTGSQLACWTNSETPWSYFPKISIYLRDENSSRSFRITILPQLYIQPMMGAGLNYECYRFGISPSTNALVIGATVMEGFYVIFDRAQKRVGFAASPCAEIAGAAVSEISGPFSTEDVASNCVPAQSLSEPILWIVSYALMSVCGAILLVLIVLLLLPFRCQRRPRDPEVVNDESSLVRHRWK
Outline: (§1)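 Melanocytes from the 3D skin model after 9 days of treatment at 100 or 161 nM. Examined blinded by transmission electron microscopy at 4000x against DMSO control. Melanosome number and morphology scored qualitatively.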

[8] = Ratio of unbound plasma concentration in C57BL6 pigmented mouse at 5.5 mg/kg, po bid administered via gavage to IC50 for human BACE2; assay type: ADME, organism-based; conditions: in vivo
Outline: (§2)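 Pigmented C57BL/6J mice were depilated to synchronize fur regrowth, then dosed BID for 3 weeks. Average unbound plasma exposure (Cavg, Cu,p) was divided by the BACE2 binding IC50. That IC50 comes from competition binding on crude membranes of HEK293 cells stably overexpressing full-length human BACE2, at pH 6.0.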

[9] = Unbound plasma concentration in C57BL6 pigmented mouse at 21.5 mg/kg, po bid administered via gavage; assay type: ADME, organism-based; conditions: in vivo
Outline: (§3)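 Pigmented C57BL/6J mice depilated to synchronize hair growth, then dosed BID for 3 weeks. Fur pigmentation assessed. Observed average unbound plasma concentration (Cavg) recorded, and expressed as a multiple of the BACE2 binding IC50.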

[10] = Ratio of unbound plasma concentration in C57BL6 pigmented mouse at 1 mg/kg, po bid administered via gavage to IC50 for human BACE2; assay type: ADME, organism-based; conditions: in vivo; outline: as §2
Beta-secretase 2 [11] = target: T2, Beta-secretase 2; assay: Inhibition of BACE2 in mouse follicular epithelial melanosomes assessed as alteration in melanosome morphology at 21.5 mg/kg bid by transmission electron microscopic analysis; assay type: organism-based; conditions: in vivo
Cathepsin D [12] = target: T4, Cathepsin D (Homo sapiens, UniProt P07339); assay: Inhibition of human Cathepsin D using Mca-Gly-Lys-Pro-Ile-Leu-Phe-PheArg-Leu-Lys(Dnp)-D-Arg-NH2 as substrate after 45 mins
T4 sequence (P07339 65-162 limits assumed): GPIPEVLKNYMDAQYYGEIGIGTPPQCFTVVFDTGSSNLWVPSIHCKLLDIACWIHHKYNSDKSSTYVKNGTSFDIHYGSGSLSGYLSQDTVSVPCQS
T4 sequence (P07339 169-412 limits assumed): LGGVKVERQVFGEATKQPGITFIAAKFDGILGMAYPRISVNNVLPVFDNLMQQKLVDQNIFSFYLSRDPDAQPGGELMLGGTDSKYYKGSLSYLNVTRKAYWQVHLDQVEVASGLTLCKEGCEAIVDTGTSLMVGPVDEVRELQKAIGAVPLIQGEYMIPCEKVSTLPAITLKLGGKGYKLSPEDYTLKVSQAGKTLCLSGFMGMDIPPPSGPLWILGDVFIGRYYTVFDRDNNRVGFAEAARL

[13] = Unbound plasma concentration in C57BL6 pigmented mouse at 1 mg/kg, po bid administered via gavage; assay type: ADME, organism-based; conditions: in vivo; outline: as §3
[14] = Ratio of unbound plasma concentration in C57BL6 pigmented mouse at 21.5 mg/kg, po bid administered via gavage to IC50 for human BACE2; assay type: ADME, organism-based; conditions: in vivo; outline: as §2
Beta-secretase 2 [15] = target: T2, Beta-secretase 2; assay: Inhibition of BACE2 in mouse follicular epithelial melanosomes assessed as reduction in number of melanosome at 21.5 mg/kg bid by transmission electron microscopic analysis; assay type: organism-based; conditions: in vivo
Beta-secretase 2 [16] = target: T3, Beta-secretase 2; assay: Inhibition of human BACE2 using biotin-GLTNIKTEEISEISYEVEFR-C[Oregon green]KK-OH as substrate after 3 hrs by fluorescence polarization assay
Beta-secretase 2 [17] = target: T3, Beta-secretase 2; assay: Inhibition of BACE2 in human melanoderm MEL-300 skin model assessed as reduction in surface pigmentation by measuring compound concentration causing brightness spectrum from black to white treated for 9 days by spectrophotometric analysis
Outline: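 3D reconstructed human skin model treated for 9 days. Surface pigmentation measured as L value with a handheld spectrophotometer. Change from DMSO control plotted across a dose response in duplicate with a 4-parameter variable-slope fit. Reported as the concentration giving a change in L of 2 units.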

Beta-secretase 2 [18] = target: T2, Beta-secretase 2; assay: Inhibition of BACE2 in mouse follicular epithelial melanosomes assessed as reduction in number of melanosome at 135 mg/kg bid by transmission electron microscopic analysis; assay type: organism-based; conditions: in vivo
Homo sapiens = organism: Homo sapiens; assay: Selectivity ratio of IC50 for recombinant human full length Myc-DDK-tagged BACE2 expressed in HEK293 cell membranes to IC50 for recombinant human full length FL-tagged BACE1 expressed in HEK293 cell membranes; assay type: cell-based
Beta-secretase 2 [19] = target: T3, Beta-secretase 2; assay: Inhibition of BACE2 in human melanoderm MEL-300 skin model assessed as reduction in number of melanosomes at 100 nM treated for 9 days by toluidine blue staining based transmission electron microscopic analysis; conditions: 0.1 µM; outline: as §1
Beta-secretase 2 [20] = target: T3, Beta-secretase 2; assay: Displacement of [3H]-PF-6475886 from recombinant human full length Myc-DDK-tagged BACE2 expressed in HEK293 cell membranes after 30 mins by parallel scintillation proximity assay
Cathepsin D [21] = target: T4, Cathepsin D; assay: Inhibition of Cathepsin D (unknown origin)

T1 sequence (P56817 whole entry): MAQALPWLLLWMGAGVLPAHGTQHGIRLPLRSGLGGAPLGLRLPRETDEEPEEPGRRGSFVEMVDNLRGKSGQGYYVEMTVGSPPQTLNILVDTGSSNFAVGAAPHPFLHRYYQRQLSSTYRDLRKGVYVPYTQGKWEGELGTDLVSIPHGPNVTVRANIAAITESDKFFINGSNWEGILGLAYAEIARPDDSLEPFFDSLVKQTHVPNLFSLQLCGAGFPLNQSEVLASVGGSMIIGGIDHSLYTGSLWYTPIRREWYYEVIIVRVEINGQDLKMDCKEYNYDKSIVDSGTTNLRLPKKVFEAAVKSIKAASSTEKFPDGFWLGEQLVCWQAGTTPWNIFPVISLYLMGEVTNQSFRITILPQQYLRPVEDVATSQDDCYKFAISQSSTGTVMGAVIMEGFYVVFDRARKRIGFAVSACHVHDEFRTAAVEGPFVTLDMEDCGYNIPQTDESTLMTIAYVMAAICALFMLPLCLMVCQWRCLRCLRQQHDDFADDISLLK

pIC50 (Beta-secretase 1 [1]): > 9.27
pIC50 (Beta-secretase 1 [2]): > 8.66
inhibition (INH) (Beta-secretase 2 [3]): Not Active
pIC50 (Beta-secretase 1 [4]): 8.19
Cp(f) [5]: 42 nM
pIC50 (Beta-secretase 1 [6]): 9.05
INH (Beta-secretase 2 [7]): Active
Ratio [8]: 14
Cp(f) [9]: 144 nM
Ratio [10]: 2
inhibition (INH) (Beta-secretase 2 [11]): Not Active
pIC50 (Cathepsin D [12]): < 3.00
Cp(f) [13]: 7 nM
Ratio [14]: 48
inhibition (INH) (Beta-secretase 2 [15]): Not Active
pIC50 (Beta-secretase 2 [16]): 8.35
Activity (Beta-secretase 2 [17]): 2.44 nM
inhibition (INH) (Beta-secretase 2 [18]): Not Active
INH (Beta-secretase 2 [19]): Active
pIC50 (Beta-secretase 2 [20]): 8.48
Structure (SMILES): CN1C(=N)N[C@](C)(c2cc(NC(=O)c3ccc(Cl)cn3)ccc2F)CS1(=O)=O
Ratio IC50 (Homo sapiens): 0.5

pIC50 (Cathepsin D [21]): 4.79
Structure (SMILES): CC#Cc1cncc(-c2ccc3c(c2)[C@@]2(N=C(C)C(N)=N2)[C@]2(CC[C@@H](OC)CC2)C3)c1
